iPSC survival up = enhancers of single-cell hiPSC survival, primary screen, ATPlite luminescence | 100% = ROCK inhibitor wells, 0% = DMSO | survival enhancement, % at 20 µM | hit rate 0.044% among 360,000; in the data active = survival enhancement above about 18%;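 note: cells exposed to compounds for 16 hours before the ATP read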
Rev-erbA mod = modulators of Rev-erb alpha DNA binding, primary screen, biochemical, FITC-DNA, fluorescence polarization, uHTS; Rev-erbα–FITC-DNA binding, 90 min; activity, % at 10 µM; hit rate 0.79% among 370,000; AID 1259318, 2017;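 active = activity above about 14%, limit read from the data; passing the limit was not always enough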;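 note: 0% = DMSO wells with 35 nM protein and 100% = DMSO wells with 750 nM protein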
Target sequence (P20393 whole entry, looked up): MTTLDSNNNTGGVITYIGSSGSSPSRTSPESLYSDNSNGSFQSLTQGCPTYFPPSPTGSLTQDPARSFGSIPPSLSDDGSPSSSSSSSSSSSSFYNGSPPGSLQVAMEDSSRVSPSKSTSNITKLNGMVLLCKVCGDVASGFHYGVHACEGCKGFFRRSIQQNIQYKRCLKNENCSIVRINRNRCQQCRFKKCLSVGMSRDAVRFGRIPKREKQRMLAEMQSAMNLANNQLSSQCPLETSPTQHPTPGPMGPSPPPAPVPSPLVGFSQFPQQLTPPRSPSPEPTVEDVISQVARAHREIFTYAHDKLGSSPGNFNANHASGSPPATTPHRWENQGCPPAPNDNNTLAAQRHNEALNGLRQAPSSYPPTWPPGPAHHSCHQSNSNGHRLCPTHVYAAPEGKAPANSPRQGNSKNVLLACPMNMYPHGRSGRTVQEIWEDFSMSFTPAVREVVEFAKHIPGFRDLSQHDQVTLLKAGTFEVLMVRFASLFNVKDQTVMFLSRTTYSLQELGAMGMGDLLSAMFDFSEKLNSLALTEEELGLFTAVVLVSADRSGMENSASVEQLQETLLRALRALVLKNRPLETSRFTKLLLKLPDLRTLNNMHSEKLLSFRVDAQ
H9c2 TAG inh = inhibitors of triacylglycerol accumulation, primary screen, cell-based, uHTS, fluorescence, H9c2; AID 651582, 2012; inhibition, % at 12.5 µM; hit rate 0.66% among 230,000; H9c2 cells, Nile Red lipid (TAG) fluorescence; cells loaded with 200 µM oleic acid;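 active = pattern-corrected inhibition of lipid staining of at least 50% with the nuclear-stain viability signal not falling by more than 50%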;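 note: 0% = DMSO wells and 100% = triacsin C control wells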
T cruzi repl = inhibitors of intracellular T. cruzi growth, primary screen, luminescence, NIH3T3 host cells | T. cruzi beta-gal in NIH3T3, 90 h | inhibition, % (concentration not given with the values) | hit rate 1.4% among 300,000 | AID 1885, 2009;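 active = mean inhibition across valid replicates above about 55%, limit read from the data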;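 note: signal also drops with host cell toxicity which is not excluded here; 0% = plate median of DMSO wells and 100% = zero luminescence signal; higher percent means less beta-gal luminescence so fewer parasites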
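Material: NIH/3T3 host cells with β-galactosidase reporter T. cruzi; Input: 5,000 host fibroblasts per well; Medium: DMEM, 2% fetal bovine serum; Compound: 50 nL DMSO compound solution per well; Schedule: 3 h host attachment, then at least 90 h co-culture; Detection: luminescent β-galactosidase signal after 60 min lysis.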
PG9 Ab binder = binders of HIV-1 gp120 antibody PG9, primary screen, biochemical, TR-FRET | HIV-1 gp120 / PG9 antibody interaction | TR-FRET gp120-PG9 antibody binding | inhibition, % at 6.7 µM | hit rate 0.43% among 360,000 | AID 624416, 2012; in the data active = inhibition above about 8.5%
beta cell repl = inducers of MIN6 beta-cell proliferation, primary screen, ATP luminescence, uHTS; hit rate 0.29% among 330,000; MIN6 cells proliferation, ATPlite luminescence, 48 h; cells starved in 0.2% serum; 100% = growth in 10% serum; proliferation, % at 10 µM;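 active = compounds whose signal lies at least 3.5 SD above the mean of all wells on their plate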;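 note: 0% = DMSO-treated cells in low-serum medium and 100% = 10% serum control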
H9c2 TAG conf = triacylglycerol accumulation inhibitors, retest, confirmation, cell-based, single concentration, Nile Red fluorescence, H9c2; H9c2 lipid accumulation; cells loaded with 200 µM oleic acid; hit rate 71% among 990; shares compounds with H9c2 TAG inh; AID 651629, 2012; inhibition, % at 12.5 µM;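 active = mean inhibition across replicates of 40% or more; inactive = mean inhibition below 40%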;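 note: plate controls were DMSO only wells for no effect and Triacsin C treated wells for full effect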
* hit, by the source's call; ? = inconclusive; · = not tested or not shown. An excerpt weighted towards active compounds, which were near 2.9% of everything screened.

SMILES	iPSC survival up	Rev-erbA mod	H9c2 TAG inh	T cruzi repl	PG9 Ab binder	beta cell repl	H9c2 TAG conf
Cc1nn(Cc2ccc(Cl)cc2Cl)c(C)c1NC(=O)c1nn(C)cc1Cl	-1	5	·	-19	-3	-3	·
Cc1ccc(C(=O)CC2(O)C(=O)N(CCc3ccccc3)c3ccc(Br)cc32)o1 (stereo unspecified)	2	-3	51*	24	2	-4	24
CC[C@H](C)[C@H](NC(N)=O)C(=O)NCCc1ccc(OC)c(OC)c1	0	3	94*	-11	2	-3	3
O=C(NCCc1ccccc1F)c1[nH]c(C(F)(F)F)nc1-c1ccccc1	2	3	·	·	-2	·	·
COc1ccc(CSc2nncn2C)cc1F	-1	-3	·	-2	0	-1	·
CCOC(=O)c1cc(CC)sc1NC(=O)c1cc([N+](=O)[O-])ccc1N1CCOCC1	-1	2	91*	53	-2	-6	60*
Cc1sc(NC(=O)c2ccco2)c(C(c2cccnc2)N2CCN(CCO)CC2)c1C (stereo unspecified)	1	-8	-14	33	1	-3	·
CCOC(=O)CN(C(=O)CSc1nnc2c(n1)[nH]c1ccccc12)c1ccccc1	-2	-5	51*	-4	2	0	29
COc1ccc2cc(C(=O)C3CCCN(Cc4cnc(N5CCOCC5)s4)C3)ccc2c1 (stereo unspecified)	-1	·	-13	41	0	-1	·
CCCC(=O)Nc1nc2nc(-c3ccccc3)cc(-c3ccccc3)n2n1	0	-4	52*	15	2	0	36
COc1ccc2[nH]c3c(c2c1)CCN1C(=O)C(CC(=O)NCCN2CCOCC2)C[C@H](C(=O)N2CCCCC2)[C@@]31CCc1ccccc1 (stereo partly specified)	-2	-1	3	·	2	·	·
C[C@H](CO)N1C[C@H](C)[C@@H](CN(C)Cc2ccc(-c3ccccc3)cc2)Oc2c(NC(=O)Cc3ccccc3)cccc2C1=O	2	·	50*	·	·	-6	59*
Cc1ccc(Cl)c(OCCN2CCCC(C)C2)c1 (stereo unspecified)	1	-4	13	-26	0	1	·
CCc1nn2c(N3CCOCC3)cc(C)nc2c1-c1ccc(F)cc1	-1	6	70*	7	2	1	64*
CC1(C)Cc2cccc(OCC(=O)Nc3ccc(OCC(N)=O)cc3)c2O1	0	2	66*	-5	-1	-4	-18
COc1cc(-c2cnc3c(NC=O)cc(-c4cccc(NC(C)=O)c4)cn23)cc(OC)c1OC	0	-1	73*	·	-2	·	96*
O=C(Nc1ccccc1SCC1CSc2nc3ccccc3c(=O)n21)c1cccc(Cl)c1 (stereo unspecified)	-1	-6	11	26	2	-1	·
NC(=O)CN1C(=O)C(=O)N(Cc2ccc(Cl)cc2)C1=O	0	2	·	-5	-1	0	·
COc1cc(NC(=O)c2cc3cccc(OC)c3o2)cc(C(=O)Nc2cccc(C(F)(F)F)c2)c1	0	4	55*	19	0	-8	69*
COc1cc(NC(=O)Nc2nc(C(N)Cc3ccc(C(F)(F)F)cc3)cs2)cc(OC)c1OC (stereo unspecified)	-5	-6	87*	·	2	·	99*
O=C(Cc1ccccc1)Nc1nc(-c2cccs2)cs1	-1	0	62*	-2	0	-2	32
O=C(COC(=O)c1cc([N+](=O)[O-])ccc1N1CCOCC1)Nc1ccc(Cl)cn1	0	8	51*	-33	-2	1	40
CCN1CCN(c2cc(C)c3cc(NC(=O)c4ccc(Br)o4)ccc3n2)CC1	-3	6	58*	35	-3	-4	37
O=C(NCc1ccc2c(c1)OCO2)c1cc(-c2ccccn2)nc2ccccc12	-1	-7	53*	14	1	-4	31
O=C(OCc1ccc(Br)cc1)c1cc([N+](=O)[O-])ccc1N1CCOCC1	0	3	52*	·	-2	·	61*
SMILES	iPSC survival up	Rev-erbA mod	H9c2 TAG inh	T cruzi repl	PG9 Ab binder	beta cell repl	H9c2 TAG conf
OCC1(Cc2ccc(Cl)cc2)CCN(Cc2ccc(F)c(F)c2)CC1	0	-3	5	32	2	-5	·
COc1ccc(N(CC(=O)N/N=C/c2ccc(C(=O)O)cc2)S(=O)(=O)c2ccc(NC(C)=O)cc2)cc1	0	4	·	17	-2	-1	·
CCOC(=O)C(=NCCCN1CCOCC1)NNc1cccc(C(F)(F)F)c1	0	-4	12	-8	-4	-2	·
C=CC[C@H](CC(=O)N(CCO)Cc1ccccc1)C(=O)N[C@H](COC(=O)[C@@H](CC=C)Cc1ccc(F)cc1)Cc1c[nH]c2ccccc12	0	3	26	·	-1	-6	·
COc1ccc2c(c1)c(CC(=O)Nc1ccc(C)cc1)c(C)n2C(=O)c1ccc(Cl)cc1	7	-3	61*	56*	-1	-3	50*
CC1C(=O)N2CCCc3cc(NS(=O)(=O)c4ccccc4)cc1c32 (stereo unspecified)	0	-5	14	-10	-1	1	·
CN(C)[C@@H]1CCN(c2ccc3c(c2)O[C@@H]2CCN(C2)S3(=O)=O)C1	·	2	·	·	·	·	·
CCOc1ccc(CCNC(=O)CCc2nc(-c3ccc(C)cc3)no2)cc1OCC	4	-7	63*	19	-2	-2	45*
C=CC[C@@H](CC(=O)N(CCO)Cc1ccccc1)C(=O)N[C@@H](COC(=O)[C@@H](CC=C)Cc1ccc(F)cc1)Cc1ccccc1	-2	-6	75*	·	-2	-6	62*
Cc1cccc(Nc2nc(NCc3ccco3)nc(N3CCOCC3)n2)c1	2	2	86*	44	0	-3	83*
O=c1[nH]c(SCCOc2cccc3ccccc23)nc2ccccc12	2	-1	·	5	-12	-2	·
COc1ccc(CNC(=O)c2ccc(N3CCC4(CC3)CC(c3ccc(Cl)cc3)=NO4)c(NC(=O)Cc3ccc(F)cc3)c2)cc1	0	-1	60*	·	-2	2	44*
Cc1cc(C)c2sc(N(CCN(C)C)C(=O)c3ccc4ccccc4c3)nc2c1	0	-4	·	?	0	-4	·
CCOc1ccc(CCNC(=O)CN2CCN(Cc3ccccc3C)C2=O)cc1OCC	1	2	60*	16	0	1	54*

Assay outcomes: PubChem BioAssay, several laboratories
